MrgX1 antag: antagonists of human MrgX1 receptor, primary screen, HEK293 cells, Fluo-4 calcium flux; B-score at 10 µM; BAM8-22 antagonism; stronger effect = lower value; AID 588676, 2011; 1.3% of 310,000 active;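 active = calcium-response B-score plate-corrected more than 3 library SD below zero, starting fluorescence within 5 deviations, no agonist response on first addition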;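 note: peak minus trough fluorescence over baseline after final BAM8-22 challenge near maximal dose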
Target sequence (Q96LB2 whole entry, looked up): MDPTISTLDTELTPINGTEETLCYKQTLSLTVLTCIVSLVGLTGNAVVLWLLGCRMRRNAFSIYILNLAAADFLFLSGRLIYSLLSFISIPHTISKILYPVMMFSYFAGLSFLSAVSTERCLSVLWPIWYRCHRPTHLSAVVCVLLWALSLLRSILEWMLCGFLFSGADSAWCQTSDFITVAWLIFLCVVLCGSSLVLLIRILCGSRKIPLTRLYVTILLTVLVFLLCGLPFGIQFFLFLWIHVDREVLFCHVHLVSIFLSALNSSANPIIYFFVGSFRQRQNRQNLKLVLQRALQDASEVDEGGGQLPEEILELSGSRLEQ
MrgX1 allo act: positive allosteric modulators of MrgX1, primary screen, HEK293 cells, Fluo-4 calcium flux; B-score at 10 µM; AID 588675, 2011; FDSS; stronger effect = higher value; Mas-related G-protein coupled receptor member X1 (Homo sapiens), Q96LB2; 0.63% of 310,000 active;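 active = plate-corrected calcium response at least 3 library SD above typical, normal starting fluorescence, not activating the receptor alone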;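 note: compound read alongside a low EC10 to EC30 dose of BAM8-22 agonist; peak minus trough fluorescence over baseline measured at the second addition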
PHOSPHO1 inh: PubChem AID 1565; Phosphoethanolamine/phosphocholine phosphatase (Homo sapiens), Q8TCT1; recombinant PHOSPHO1, absorbance phosphatase assay; inhibition, % at 13.3 µM; 1.1% of 290,000 active; in the data active = inhibition above about 60%
RGS4 act: RGS4 potentiators or activators, primary screen, cell-based, HEK293 M3R inducible RGS4, calcium flux | carbachol calcium flux Fluo4; stronger effect = lower value | B-score at 10 µM | 0.92% of 310,000 active | AID 463111, 2010;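 active = B-score of the integrated calcium signal more than 4 SD below the library mean, with starting fluorescence not abnormally high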;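 note: negative B-score means reduced calcium response which marks RGS4 activation or potentiation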
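Also added: carbachol at ECmax as muscarinic agonist stimulus; Assay system: HEK293 cells with stable M3R and inducible RGS4; Timing: overnight RGS4 induction, 30 min dye load 37 °C, 20 min compound RT; Measured by: Fluo4-AM (2 µM) calcium-flux fluorescence, kinetic read.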
RGS4 inh: RGS4 inhibitors, primary screen, cell-based, HEK293 M3R inducible RGS4, calcium flux. Regulator of G-protein signaling 4 (Homo sapiens), P49798. Fluo-4 calcium flux; stronger effect = higher value; triggered by carbachol at its EC20. B-score at 10 µM. 0.45% of 310,000 active. AID 463165, 2010;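 active = B-score, a plate-corrected calcium signal, over three deviations above library mean, with baseline fluorescence within five deviations of library mean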;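 note: RGS4 expression induced by doxycycline in cells with stable M3 receptor; B-score is computed from the integrated fluorescence ratio over baseline after carbachol; higher B-score means a larger calcium signal and so more RGS4 inhibition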
Target sequence (P49798 whole entry, looked up): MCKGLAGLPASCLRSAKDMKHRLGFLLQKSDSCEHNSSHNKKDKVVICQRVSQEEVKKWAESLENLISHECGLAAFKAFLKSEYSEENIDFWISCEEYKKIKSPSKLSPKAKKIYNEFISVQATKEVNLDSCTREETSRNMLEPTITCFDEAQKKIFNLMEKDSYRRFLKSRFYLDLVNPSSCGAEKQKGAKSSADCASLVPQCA
MrgX1 agonist: agonists of human MrgX1 receptor, primary screen, HEK293 cells, Fluo-4 calcium flux. Fluo-4 calcium fluorescence, agonist mode; stronger effect = higher value. 0.44% of 310,000 active. AID 588627, 2011. B-score at 10 µM;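 active = calcium response B-score plate-corrected fluorescence ratio at least 3 library SD, with starting fluorescence B-score inside 5 SD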
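Material – MrgX1-expressing HEK293 cells · Input – 15,000 cells seeded per well · Dosing – compound as first of three additions · Times – overnight seeding, then 1 h dark dye loading · Measured by – kinetic Fluo-4 NW fluorescence of intracellular calcium · Read-out – B-scored fluorescence response ratio · Benchmarks – positive and negative control wells on each plate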
MrgX1 antag conf: MrgX1 receptor antagonists, duplicate retest, confirmation, HEK293 cells, Fluo-4 calcium flux; shares compounds with MrgX1 antag; BAM8-22 calcium flux; stronger effect = lower value; remaining BAM8-22 calcium response % of control (stronger effect = lower value), % at 10 µM; 19% of 2,300 active; AID 602420, 2012;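 active = remaining agonist calcium response no higher than 100% minus 3 SD of agonist-only control wells, with starting fluorescence near control levels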;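 note: agonist BAM8-22 given at a near maximal EC90 to ECmax level; peak minus minimum fluorescence divided by baseline after agonist addition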
HEK293 Ca flux: nonspecific calcium signal in parental HEK293, confirmation, counter-screen for MrgX1 antagonist project, parental HEK293 cells, Fluo-4 calcium flux; Fluo-4 calcium fluorescence, FDSS; shares compounds with MrgX1 antag; fluorescence ratio F(max-min)/F0 at 10 µM; 2% of 4,000 active;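 active = duplicate-averaged calcium fluorescence ratio at least three times the standard deviation of buffer wells, a nonspecific response in parental cells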
HEK293 Ca counter: calcium response in parental HEK293 cells, primary screen, counter-screen for MrgX1 allosteric activator project, cell-based, Fluo-4 calcium flux, duplicate. shares compounds with MrgX1 antag. AID 624114, 2012. Fluo-4 fluorescence ratio; stronger effect = higher value. 0.4% of 4,000 active. fluorescence ratio F(max-min)/F0 at 10 µM;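 active = calcium fluorescence ratio, averaged over duplicates, at least 3 SD of the buffer-well ratio, meaning a nonspecific response in receptor-free cells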;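 note: untransfected parental HEK293 lacking MrgX1 used as counterscreen for MrgX1 allosteric activators; fluorescence change taken during the second addition on a kinetic imager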
HEK293 Ca cntr2: calcium response in parental HEK293 cells, primary screen, counter-screen for MrgX1 agonist project, cell-based, Fluo-4 calcium flux, duplicate, agonist mode | shares compounds with MrgX1 antag | Fluo-4 calcium fluorescence (FDSS); stronger effect = higher value | fluorescence ratio F(max-min)/F0 at 10 µM | 8.7% of 4,000 active;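 active = calcium fluorescence ratio at least three times the spread of buffer wells, meaning a non-specific response in parental cells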
The depositor's hits bear a star; i = inactive; x = not tested or not shown. Rows were chosen to be rich in hits. Some 4.5% of all compounds tested hit in one or more screens of this group.

SMILES	MrgX1 antag	MrgX1 allo act	PHOSPHO1 inh	RGS4 act	RGS4 inh	MrgX1 agonist	MrgX1 antag conf	HEK293 Ca flux	HEK293 Ca counter	HEK293 Ca cntr2
Cc1cccc(NC(=O)CSCC(=O)Nc2sccc2C#N)c1	i	i	x	i	i	i	x	x	x	x
Cc1ccc(S(=O)(=O)NCC(=O)N(CCc2ccccc2)CC(=O)NCc2ccco2)cc1	x	x	2.9	i	i	x	x	x	x	x
Cc1cccc(-n2ncc3c(NCCc4ccc(S(N)(=O)=O)cc4)ncnc32)c1	-5.47*	i	-4.4	i	i	i	82.4%*	i	i	i
Cc1[nH]c2ccccc2c1C(=O)CN1CCC(C(N)=O)(N2CCCCC2)CC1	-5.83*	i	1.0	i	i	i	i	i	i	i
COc1ccc(S(=O)(=O)Nc2ccccc2)cc1	i	i	x	i	i	i	x	x	x	x
CCOC(=O)c1cnc(SC)nc1Oc1cccc(NS(=O)(=O)c2ccc(F)cc2)c1	-6.83*	i	9.9	i	i	i	i	i	i	i
CCOC(=O)N1CCN(C(=O)C2CCN(Cc3nc(-c4ccccc4C)oc3C)CC2)CC1	-4.8*	i	0.3	i	i	i	i	i	i	i
CCOC(=O)C1=C(O)CSC1=Nc1ccc(C)cc1	-5.73*	i	41.7	i	i	i	i	i	i	i
O=C(O)CCc1ccc(-c2cccs2)n1-c1ccc(C(=O)O)cc1	-4.71*	i	8.6	i	i	i	i	i	i	i
CCc1nc(Nc2ccc(F)cc2)c2oc3ccccc3c2n1	i	i	35.1	i	i	i	x	x	x	x
COc1ccc(CCN(C)Cc2nc(Cc3ccc(OC)c(OC)c3)no2)cc1OC	i	i	1.2	i	i	i	x	x	x	x
O=S(=O)(NC1CCCCC1N1CCN(c2ccccc2F)CC1)c1ccc(Cl)cc1 (stereo not drawn)	-9.64*	i	45.3	i	i	i	i	i	i	i
CC1=C(C(=O)c2ccccc2)C(c2ccc(N3CCOCC3)cc2)NC(=O)N1 (stereo not drawn)	-8.09*	i	-13.7	i	i	i	73.4%*	i	i	i
COc1cccc(C(=O)NCc2cccnc2)c1	-5.54*	i	-22.1	i	i	i	i	i	i	i
Cc1ccccc1C(=O)NNC(=O)c1cc(N)cc([N+](=O)[O-])c1	i	i	10.3	i	i	i	x	x	x	x
CCCn1c(-c2nonc2N)nc2ccccc21	-8.34*	i	-3.3	i	i	i	i	i	i	i
O=C(c1ccc(N2CCCCC2)c([N+](=O)[O-])c1)N(c1ccccn1)c1ccccn1	i	i	-7.1	i	i	i	x	x	x	x
Cc1cccc(C)c1OC(=O)CN(c1ccc(Cl)cc1)S(C)(=O)=O	-7.08*	i	18.0	i	i	i	i	i	i	i
